According to paper PMC4096303 (Journal of the American Chemical Society, 2013):

What was measured:
[1] = TEAC assay with cell lysates; type: biochemical; conditions: M17 human neuroblastoma cell lysates, relative to Trolox
Procedure, shortened: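 M17 cells grown in 1:1 MEM/F12K with 10% FBS and penicillin/streptomycin to 80–90% confluence. Washed and harvested in cold PBS, pelleted, then sonicated on ice in 5 mM potassium phosphate pH 7.4 (0.9% NaCl, 0.1% glucose) and cleared at 10 000g, 4 °C. Supernatant mixed with test compound (0.045–0.330 mM), metmyoglobin, ABTS and H2O2; 5 min at room temperature; A750 read. TEAC taken as slope ratio versus Trolox; triplicate.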

[2] = target: Aβ40/Aβ42 (Homo sapiens, UniProt P05067); test: Aβ aggregation inhibition experiment; type: biochemical; conditions: Aβ 25 µM
Procedure, shortened: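 Aβ stock made in 1% NH4OH, diluted with ddH2O and quantified by A280. Test compound (50 µM, 1% DMSO) added with or without CuCl2/ZnCl2 (25 µM), 37 °C, constant agitation, 4, 8, 24 h. Read by 10–20% Tris–tricine gel, nitrocellulose transfer, anti-Aβ 6E10 Western blot, and TEM.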

[3] = tested on: preformed aggregates of Aβ and metal–Aβ; test: Aβ disaggregation experiment; type: biochemical; conditions: aggregates preformed 24 h, compound 50 µM, gel/TEM
Procedure, shortened: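 Aβ40 or Aβ42 (25 µM) in Chelex-treated HEPES/NaCl buffer, pH 6.6 for Cu(II) or 7.4 for Zn(II), with or without CuCl2 or ZnCl2 (25 µM). Aggregated 24 h at 37 °C with agitation. Test compound then added (50 µM) and incubated 4, 8 and 24 h at 37 °C with agitation. Analysed by Tris–tricine gel/Western blot (6E10 antibody) and by uranyl acetate-stained TEM.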

[4] = Parallel Artificial Membrane Permeability Assay adapted for BBB; type: in vitro ADME; conditions: PAMPA-BBB, 25 µM, pH 7.4, 4 h, ambient temperature
Procedure, shortened: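 Test compound diluted in Prisma HT buffer, pH 7.4, to 25 µM final (1% DMSO) in donor wells, 11–12 replicates per compound. Acceptor PVDF filter coated with BBB-1 lipid; brain sink buffer in acceptor wells. Sandwich held 4 h at ambient temperature, unstirred. Absorbance read on a plate reader; −logPe averaged by software.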

[5] = In vitro metabolic stability, human liver microsomes; type: in vitro ADME
Procedure, shortened: (§1)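 Liver microsomes incubated with test compound at 1 µM, 37 °C, with ketanserin as reference compound; half-life (t1/2) determined.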

[6] = UV-vis variable-pH titration; type: physicochemical; conditions: for pKa: Acidity constant (pKa), pH range 2–8
Procedure, shortened: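 Test compound (50 µM) in 100 mM NaCl, 10 mM NaOH (pH 12) titrated with small HCl aliquots, recording at least 30 UV–vis spectra over pH 2–8. Acidity constants fitted from the spectra; speciation diagram modelled to give the species distribution at pH 7.4.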

[7] = 2-Deoxyribose assay; type: biochemical; conditions: ligand 125 µM, CuCl2 10 µM, absence and presence of Aβ (freshly prepared and aggregated)
[8] = target: Aβ42 (Homo sapiens, UniProt P05067); test: Ion mobility-mass spectrometry of early Aβ42 oligomerization; type: biochemical; conditions: IM–MS
Procedure, shortened: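 Lyophilized Aβ42 dissolved in 10 mM ammonium acetate, pH 7.4, to a final peptide concentration of 10 µM. Analysed by ion mobility on a traveling-wave Q-TOF mass spectrometer.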

[9] = Brain uptake study; type: in vivo, male CD1 mice; conditions: male, CD1, mouse, oral, 10 mg/kg
Procedure, shortened: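 Single 10 mg/kg oral gavage dose in sterile water to male CD1 mice, n = 3. Blood was drawn 5 min post-dose by retro-orbital or cardiac puncture into K2EDTA. Plasma was spun at 2000g for 5 min at 4 °C. Samples underwent protein precipitation and LC-MS/MS; LLOQ 1 ng/mL plasma, 4 ng/mL brain.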

[10] = Solution speciation studies of Zn; type: binding; conditions: pH 7.4, based on concentration of unchelated Zn(II)
Procedure, shortened: (§2)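 Ligand and metal chloride mixed at M(II):L = 1:2: CuCl2 25 µM, or ZnCl2 50 or 250 µM depending on ligand. Titrated with small HCl aliquots, recording at least 30 UV–vis spectra over pH 2–9. Stability constants fitted from the spectra; speciation diagrams modelled to give metal-free Cu(II) or Zn(II) at pH 7.4.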

[11] = In vitro metabolic stability, rat liver microsomes; type: in vitro ADME
Procedure, shortened: as §1

[12] = Solution speciation studies of Cu; type: binding; conditions: pH 7.4, based on concentration of unchelated Cu(II)
Procedure, shortened: as §2

[13] = tested on: N2aAPPswe or N2a cells; test: Cell viability by MTT assay, Aβ- or metal-Aβ-induced toxicity; type: cell-based, murine; conditions: 10 µM, 24 h, both N2a and N2aAPPswe cells
Procedure, shortened: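 Cells kept at 37 °C under 5% CO2 and seeded at 15 000 cells/well. Given CuCl2 or ZnCl2 (10 µM) plus test compound (10 µM final, 1% DMSO) for 24 h. MTT was added for 4 h at 37 °C and formazan dissolved overnight in acidic DMF/SDS. Absorbance read at 600 nm; viability expressed relative to DMSO-only cells; n = 3.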

[14] = In vitro metabolic stability, mouse liver microsomes; type: in vitro ADME
Procedure, shortened: as §1

[15] = Trolox equivalent antioxidant capacity; type: biochemical; conditions: ABTS cation radicals in EtOH, factor
[16] = Metal selectivity competition experiments by UV-vis; type: binding; conditions: stoichiometric ratios; 50 µM ligand, pH 7.4
Procedure, shortened: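 Ligand at 50 µM (1% DMSO) in Chelex-treated 20 mM HEPES, pH 7.4, 150 mM NaCl. It was first given 1 or 20 equiv of MgCl2, CaCl2, MnCl2, FeCl2, CoCl2, NiCl2 or CuCl2, then ZnCl2 (50 µM). Fe(II) samples were kept anaerobic by N2 purge. UV–vis spectra were recorded after 5 min at room temperature.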

Aβ42, sequence (P05067 672-713): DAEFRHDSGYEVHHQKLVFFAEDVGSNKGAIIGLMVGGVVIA
Aβ40/Aβ42, sequence (P05067 672-711 limits assumed): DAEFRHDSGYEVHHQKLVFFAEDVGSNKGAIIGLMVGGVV

SMILES: Cc1c(C)c2c(c(C)c1O)CCC(C)(C(=O)O)O2 (stereo not drawn) [Trolox, 6-hydroxy-2,5,7,8-tetramethylchroman-2-carboxylic acid]
- Antioxidant capacity (TEAC value) in cell lysates [1]: 1.00 ± 0.08

SMILES: CN(C)c1ccc(O)cc1 [DAP, 4-(dimethylamino)phenol, reference compound]
- Effect on Zn(II)-triggered Aβ aggregation ([2]; ZnCl2 25 µM, compound 50 µM, pH 7.4): influenced Zn(II)-triggered Aβ aggregation, similar to ML

SMILES: CN(C)c1ccc(O)c(CNc2cccc3ccc(CO)nc23)c1 [ML, 4-(dimethylamino)-2-(((2-(hydroxymethyl)quinolin-8-yl)-amino)-methyl)phenol]
- Antioxidant capacity (TEAC value) in cell lysates [1]: 1.41 ± 0.15
- Effect on preformed metal-free and metal-treated Aβ aggregates [3]: could transform preformed aggregates into relatively smaller, amorphous conformations
- −logPe [4]: 4.49 (±0.01)
- half-life at 1 µM [5]: < 30 min
- pKa ([6]; first of three printed): 2.63
- pKa ([6]; second of three printed): 3.97
- pKa ([6]; third of three printed): 6.23
- Neutral form at physiological pH ([6]; pH 7.4, solution speciation diagram based on the acidity constants): ca. 94%
- Effect on metal-induced Aβ aggregation ([2]; CuCl2 or ZnCl2 25 µM, compound 50 µM, 37 °C): noticeable effects on the modulation of metal-induced Aβ aggregation
- Effect on metal-free Aβ40/Aβ42 aggregation ([2]; compound 50 µM, 4, 8, 24 h, 37 °C): could direct the production of Aβ species with a wide range of MW
- Copper-mediated generation of hydroxyl radicals [7]: significantly reduced
- Inhibition of Aβ42 dodecamer formation ([8]; 1:5 mixture of Aβ42 and ML): completely
- Inhibition of Aβ42 hexamer formation ([8]; 1:5 mixture of Aβ42 and ML): partially
- Disaggregation of preformed Aβ42 dodecamers ([8]; Aβ42 on ice ca. 4 h, then ML added (1:5)): disaggregates preformed dodecamers
- concentration at 5 min ([9]; brain): 14.3 ± 4 ng/g
- concentration at 5 min ([9]; plasma): 5.91 ± 1.24 ng/mL
- Dissociation constant (Kd) with Zn(II) [10]: nanomolar range
- half-life at 1 µM [11]: < 30 min
- Dissociation constant (Kd) with Cu(II) [12]: picomolar range
- Cell survival, compound with and without metal ions (no Aβ) [13]: ca. 85%
- half-life at 1 µM [14]: < 30 min
- Free radical scavenging (TEAC) in solution relative to DAP, 1 and Trolox [15]: ca. 2.6
- Selectivity toward Zn(II) over other divalent metal ions [16]: relatively selective for Zn(II) over Mg(II), Ca(II), or Mn(II)

SMILES: Nc1cccc2ccc(CO)nc12 [Compound 1, (8-aminoquinolin-2-yl)methanol, reference compound]
- Antioxidant capacity (TEAC value) in cell lysates [1]: 0.86 ± 0.10
- Effect on preformed metal-free and metal-treated Aβ aggregates [3]: no discernible difference
- −logPe [4]: 4.70 (±0.01)
- Dissociation constant (Kd) with Zn(II) [10]: micromolar range
- Dissociation constant (Kd) with Cu(II) [12]: micromolar range
